# Test results published in ChEMBL document CHEMBL3862004, “A Cyclic Tetrapeptide ("Cyclodal") and Its Mirror-Image Isomer Are Both High-Affinity μ Opioid Receptor Antagonists” (J Med Chem, 2016).
# Activity calls are given as the source filed them. No cut-off for these calls is given here.
# Experiments:
# [1] = Metabolic stability in rat plasma assessed as compound remaining at 37 degC measured after 15 mins by reverse-phase HPLC analysis
# [2] = target: Mu-type opioid receptor (Cavia porcellus) (UniProt P97266); assay: Antagonist activity at MOR in guinea pig ileum assessed as inhibition of TAPP-induced muscle contractions
# Summary of the method: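 Guinea pig ileum preparation. Ke was derived from the ratio of TAPP IC50 with and without a fixed antagonist concentration. Mean of three to four determinations ± SEM.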
# [3] = target: Delta-type opioid receptor (Mus musculus) (UniProt P32300); assay: Partial agonist activity at delta opioid receptor in mouse vas deferens assessed as inhibition of electrically-stimulated muscle contraction
# Summary of the method: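 Mouse vas deferens preparation. A [Leu5]enkephalin dose–response curve was run on each preparation as standard, and test IC50 values were normalised to it. Mean of three to four determinations ± SEM.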
# Rattus norvegicus = species on record: Rattus norvegicus; assay: Selectivity ratio of Ki for DOR in rat brain membrane to Ki for MOR in rat brain membrane; assay type: cell membranes
# [4] = Selectivity ratio of Ki for KOR in guinea pig brain membrane to Ki for MOR in rat brain membrane; assay type: cell membranes
# [5] = AUC in CD-1 mouse brain at 2 mg/kg, iv by LC-MS/MS analysis; assay type: ADME, organism-based; conditions: in vivo
# Summary of the method: (§1)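 Male CD1 mice (27 g) given 2 mg/kg iv in saline; brain and plasma sampled at 5, 15, 30, 60, 120 and 240 min. Brain homogenised in PBS pH 7.4, plasma proteins precipitated with acetonitrile/methanol (1:1). Quantitation by LC–MS/MS against internal standard, with standard curves extracted from brain homogenate and fitted by 1/x-weighted linear regression. AUCs were taken from concentration–time curves.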
# [6] = Cmax in CD-1 mouse brain at 2 mg/kg, iv measured after 30 mins by LC-MS/MS analysis; assay type: ADME, organism-based; set-up: dose 2 mg/kg, route intravenous; summary of the method: as §1
# [7] = Metabolic stability in rat plasma at 37 degC measured up to 48 hrs by reverse-phase HPLC analysis; assay type: ADME, cell-free
# Summary of the method: (§2)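 Peptide at 0.5 mg/mL in 0.01 M phosphate buffer pH 7.4 mixed 1:1 with rat plasma supernatant and incubated at 37 °C. Samples taken at 0, 5, 10, 15, 30 min and 1, 2, 3, 24, 48 h, quenched with acetonitrile and 2% TFA/water. Analysed by reversed-phase C18 HPLC; peak areas expressed as percent of initial.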
# [8] = AUC in CD-1 mouse plasma at 2 mg/kg, iv by LC-MS/MS analysis; assay type: ADME, organism-based; summary of the method: as §1
# [9] = target: Delta-type opioid receptor (Rattus norvegicus, UniProt P33533); assay: Displacement of [3H]DSLET from DOR in rat brain membrane measured after 2 hrs; assay type: cell membranes
# [10] = target: Kappa-type opioid receptor (Cavia porcellus, UniProt P41144); assay: Displacement of [3H]U69,593 from KOR in guinea pig brain membrane measured after 2 hrs; assay type: cell membranes
# Summary of the method: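 Guinea pig brain membranes incubated 2 h at 0 °C with 0.80 nM [3H]U69,593. […] Values are the mean of three to four determinations ± SEM.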
# [11] = Metabolic stability in rat plasma assessed as compound degradation at 37 degC measured after 2 hrs by reverse-phase HPLC analysis; assay type: ADME, cell-free; conditions: read-out: Drug degradation; summary of the method: as §2
# Mu-type opioid receptor [12] = target: Mu-type opioid receptor (Cavia porcellus, UniProt P97266); assay: Agonist activity at MOR in guinea pig ileum assessed as inhibition of electrically-stimulated muscle contractions
# Summary of the method: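 Isolated guinea pig ileum preparation; each preparation received a [Leu⁵]enkephalin standard dose–response curve. IC50 values came from concentration–response curves and were normalized to that standard. Values are the mean of three to four determinations ± SEM.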
# [13] = target: Kappa-type opioid receptor (Cavia porcellus) (UniProt P41144); assay: Antagonist activity at KOR in guinea pig ileum assessed as inhibition of U50,488-induced muscle contractions
# Mu-type opioid receptor [14] = target: Mu-type opioid receptor (Rattus norvegicus, UniProt P33535); assay: Displacement of [3H]DAMGO from MOR in rat brain membrane measured after 2 hrs; assay type: cell membranes
# Sequence of Mu-type opioid receptor (Rattus norvegicus, UniProt P33535) (P33535 whole entry): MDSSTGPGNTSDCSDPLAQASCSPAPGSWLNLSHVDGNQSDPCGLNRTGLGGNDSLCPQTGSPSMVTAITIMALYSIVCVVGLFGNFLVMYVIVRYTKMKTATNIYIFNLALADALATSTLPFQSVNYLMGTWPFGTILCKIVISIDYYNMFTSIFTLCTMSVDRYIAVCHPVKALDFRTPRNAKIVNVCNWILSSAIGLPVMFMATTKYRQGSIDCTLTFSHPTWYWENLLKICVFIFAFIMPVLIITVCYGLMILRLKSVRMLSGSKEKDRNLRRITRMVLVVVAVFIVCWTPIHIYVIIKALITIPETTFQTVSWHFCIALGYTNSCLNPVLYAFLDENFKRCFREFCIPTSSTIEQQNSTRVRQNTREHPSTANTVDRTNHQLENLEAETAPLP
# Sequence of Delta-type opioid receptor (Mus musculus) (P32300 whole entry): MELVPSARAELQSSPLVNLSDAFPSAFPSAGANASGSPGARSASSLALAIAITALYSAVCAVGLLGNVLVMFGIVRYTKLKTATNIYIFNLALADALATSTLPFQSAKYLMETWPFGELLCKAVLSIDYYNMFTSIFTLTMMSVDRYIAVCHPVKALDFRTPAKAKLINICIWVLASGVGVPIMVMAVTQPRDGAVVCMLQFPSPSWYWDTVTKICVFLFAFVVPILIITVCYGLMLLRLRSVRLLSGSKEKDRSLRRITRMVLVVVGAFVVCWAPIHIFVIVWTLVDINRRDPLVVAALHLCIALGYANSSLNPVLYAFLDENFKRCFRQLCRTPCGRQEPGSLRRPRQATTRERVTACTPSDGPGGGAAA
# Sequence of Delta-type opioid receptor (P33533 whole entry): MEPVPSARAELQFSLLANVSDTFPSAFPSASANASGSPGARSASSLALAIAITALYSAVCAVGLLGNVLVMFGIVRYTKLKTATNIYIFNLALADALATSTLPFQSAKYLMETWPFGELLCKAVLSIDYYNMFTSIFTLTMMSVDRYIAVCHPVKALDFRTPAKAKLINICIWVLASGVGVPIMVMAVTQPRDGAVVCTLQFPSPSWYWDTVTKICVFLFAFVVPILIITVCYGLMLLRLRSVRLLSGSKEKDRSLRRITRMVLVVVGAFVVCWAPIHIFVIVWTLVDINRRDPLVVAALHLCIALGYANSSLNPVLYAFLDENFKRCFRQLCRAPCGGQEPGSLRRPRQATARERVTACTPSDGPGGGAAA
# Sequence of Kappa-type opioid receptor (P41144 whole entry): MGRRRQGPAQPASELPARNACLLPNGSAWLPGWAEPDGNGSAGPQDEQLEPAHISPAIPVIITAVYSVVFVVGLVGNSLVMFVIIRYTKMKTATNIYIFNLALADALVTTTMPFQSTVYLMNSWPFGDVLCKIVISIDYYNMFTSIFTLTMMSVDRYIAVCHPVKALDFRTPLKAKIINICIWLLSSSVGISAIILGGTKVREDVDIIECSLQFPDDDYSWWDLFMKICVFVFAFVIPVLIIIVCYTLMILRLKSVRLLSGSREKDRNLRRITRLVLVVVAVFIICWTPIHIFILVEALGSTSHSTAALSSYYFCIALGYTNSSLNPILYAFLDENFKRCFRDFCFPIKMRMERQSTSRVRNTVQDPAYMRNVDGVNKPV
# Sequence of Mu-type opioid receptor (Cavia porcellus) (P97266 whole entry): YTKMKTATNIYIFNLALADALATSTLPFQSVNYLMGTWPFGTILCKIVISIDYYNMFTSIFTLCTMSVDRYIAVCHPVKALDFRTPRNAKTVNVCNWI
# Sequence of Kappa-type opioid receptor (Cavia porcellus) (P41144 whole entry): as the sequence (P41144 whole entry) above
# Sequence of Mu-type opioid receptor (Cavia porcellus, UniProt P97266) (P97266 whole entry): as the sequence (P97266 whole entry) above
structure (smiles),measurement,setting,value
CC(C)C[C@H](NC(=O)[C@H](Cc1ccccc1)NC(=O)CNC(=O)CNC(=O)[C@@H](N)Cc1ccc(O)cc1)C(=O)O [ENKEPHALIN],remaining at 0.25 h,[1],< 15%
Cc1cc(O)cc(C)c1C[C@@H]1NC(=O)C(CCCN)NC(=O)[C@H](Cc2ccccc2)NC(=O)[C@@H](CCCNC(=N)N)NC1=O (stereo partly drawn),Ke,[2],16.8 nM
same,Activity,[3],Active
Cc1cc(O)cc(C)c1C[C@@H]1NC(=O)[C@H](CCCCN)NC(=O)[C@H](Cc2ccccc2)NC(=O)[C@@H](CCCCNC(=N)N)NC1=O,Ratio Ki,Rattus norvegicus,25
same,Activity,[3],Active
same,Ratio Ki,[4],23
Cc1cc(O)cc(C)c1C[C@@H]1NC(=O)[C@H](CCCCN)NC(=O)[C@H](Cc2ccccc2)NC(=O)[C@@H](CCCNC(=N)N)NC1=O,AUC,[5],0.052 µg·min/g
same,Cmax,[6],0.6 ng/g
same,Stability,[7],Stable
same,AUC,[8],0.505 ng·h/mL
C[C@@H](O)[C@H](NC(=O)[C@H]1NC(=O)[C@H]([C@@H](C)O)NC(=O)[C@H](CCCN)NC(=O)[C@@H](Cc2c[nH]c3ccccc23)NC(=O)[C@H](Cc2ccc(O)cc2)NC(=O)[C@@H](NC(=O)[C@H](N)Cc2ccccc2)CSSC1(C)C)C(N)=O,Ki,[9],258 nM
same,Ki,[10],14900 nM
same,Activity,[3],Active
same,metabolised at 2 h,[11],25%
Cc1cc(O)cc(C)c1C[C@@H]1NC(=O)[C@H](CCCCN)NC(=O)[C@H](Cc2ccccc2)NC(=O)[C@@H](CCCNC(N)=O)NC1=O,Ratio Ki,Rattus norvegicus,52
same,Ratio Ki,[4],165
Cc1cc(O)cc(C)c1C[C@@H]1NC[C@H](CCCCN)NC(=O)[C@H](Cc2ccccc2)NC(=O)[C@@H](CCCNC(=N)N)NC1=O,IC50,Mu-type opioid receptor [12],2510 nM
same,Ratio Ki,Rattus norvegicus,47
same,Activity,[3],Active
same,Ratio Ki,[4],7
CCCC[C@@H]1NC(=O)[C@H](Cc2ccccc2)NC(=O)[C@@H](CCCNC(=N)N)NC(=O)[C@H](Cc2c(C)cc(O)cc2C)NC1=O,Activity,[3],Active
Cc1cc(O)cc(C)c1C[C@@H]1NC(=O)C[C@H](CCCCN)NC(=O)[C@H](Cc2ccccc2)NC(=O)[C@@H](CCCNC(=N)N)NC1=O,Ki,[9],16.7 nM
same,Ratio Ki,Rattus norvegicus,135
same,Ki,[10],0.786 nM
same,Ke,[13],18.2 nM
same,Ki,Mu-type opioid receptor [14],0.124 nM
same,Ke,[2],10.5 nM
same,Ratio Ki,[4],6
